pIC50: −log10 of the molar value. The source made the active and inactive calls. The rule behind the calls is not given here.

Experimental findings from ChEMBL document CHEMBL4396943, “The tetrahydroxanthone-dimer phomoxanthone A is a strong inducer of apoptosis in cisplatin-resistant solid cancer cells” (Bioorg Med Chem, 2019) are described below.

Experiment [1] has as its system A2780. The experiment can be described thus: Induction of apoptosis in human A2780 cells assessed as increase in intracellular calcium level at 10 to 30 uM incubated for 30 mins in presence of 1 mM extracellular calcium by fluorimetry. Format: functional, cell-based. The method in brief:
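Cells seeded in 96-well plates overnight, washed twice with Krebs-HEPES buffer, loaded 1 h at 37 °C in the dark with Oregon Green BAPTA-1 AM (final 3 µM) and Pluronic F-127. Buffer replaced, PXA added, fluorescence at 544 nm recorded for 30 min, with or without 1 mM extracellular Ca2+. Three experiments, mean ± SEM.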
On the technique in general: A change in cytosolic calcium serves as a functional read-out for many receptors and channels.

Experiment [2] relates to A2780cisR. Briefly: Reduction of H2O2-induced ROS generation in human A2780cisR cells at 316 nM incubated for 18 hrs by H2DCFDA staining based flow cytometry. In kind it is functional, cell-based. In short, it runs like this: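 Cells plated overnight in growth medium (approx. 150,000 cells/well), exposed to compound for 18 h. Then washed with PBS and moved to phenol red-free RPMI-1640 without FBS or antibiotics. Loaded with 10 µM H2DCF-DA, 30 min, 37 °C, dark. One aliquot then given 250 µM H2O2 for 1 h at 37 °C in the dark. DCF fluorescence read by flow cytometry; three independent experiments.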
For orientation: Flow cytometry measures light scatter and fluorescence of single cells or particles in a stream.

For experiment [3], the system named is MDA-MB-231. Briefly: Antiproliferative activity against human MDA-MB-231 cells assessed as reduction in cell viability incubated for 72 hrs by MTT assay. Conditions: MDA-MB-231, 72 h. In kind it is functional, cell-based. The method in brief:
(§1)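 Cells seeded overnight in 96-well plates, then exposed to increasing concentrations (compound dissolved in DMSO, diluted in medium) for the stated time. MTT (5 mg/ml in PBS) added for 15 min, formazan dissolved in DMSO, absorbance read at 544 nm minus 690 nm background. IC50 = concentration giving 50% signal decrease. At least three independent experiments in triplicate.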
(In general: Tetrazolium assays rely on reduction of a dye to a coloured formazan, in cell work by metabolically active cells.)

In experiment [4] the test system is J82. Briefly: Induction of apoptosis in human J82 cells assessed as depolarization of mitochondrial membrane potential incubated for 1 hr by TMRE staining based flow cytometry. Format: functional, cell-based. The method in brief: (§2)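 Cells seeded overnight; complete medium swapped for FBS-free medium just before treatment to avoid TMRE ester cleavage. Exposure to PXA for 1 h, 2 h or 24 h. TMRE staining 20 min, cells collected by trypsinisation, ΔΨm read by flow cytometry. Medium served as negative control, 20 µM CCCP as positive control. Mean ± SEM reported.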

The next experiment concerns CAL-27. Briefly: Potency index, ratio of cisplatin IC50 to compound IC50 for antiproliferative activity in human CAL27 cells assessed as reduction in cell viability incubated for 72 hrs by MTT assay. In kind it is functional. In short, it runs like this:
(§3)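 Cells seeded in 96-well plates overnight, exposed 72 h to increasing concentrations. MTT (5 mg/ml) added for 15 min, formazan dissolved in DMSO, absorbance read at 544 nm with 690 nm background subtracted. IC50 is the concentration reducing signal by 50%. Three independent experiments in triplicate. CisR sublines made by weekly intermittent cisplatin exposure for 24–30 weeks.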

Experiment [5] deals with A2780. The experiment can be described thus: Induction of apoptosis in human A2780 cells assessed as depolarization of mitochondrial membrane potential afer 24 hrs by TMRE staining based flow cytometry. Format: functional, cell-based. In short, it runs like this: (§4)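 Cells seeded overnight; medium switched to FBS-free just before treatment to avoid TMRE ester cleavage. Exposure 1 h, 2 h or 24 h, then TMRE staining for 20 min. Cells trypsinized, centrifuged at 4 °C and read by flow cytometry. Medium as negative control, 20 µM CCCP as positive control. […]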

Experiment [6] deals with A2780cisR. The experiment can be described thus: Induction of apoptosis in human A2780cisR cells assessed as increase in caspase 3 cleavage at 5 uM incubated for 24 hrs by proteome profiler analysis. Format: functional, cell-based. The method in brief:
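A2780 and A2780CisR cells treated 24 h with 5 µM PXA; apoptosis-related proteins profiled with a human apoptosis antibody array following kit instructions.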

The subject of experiment [7] is A2780cisR. Briefly: Potency index, ratio of cisplatin IC50 to compound IC50 for antiproliferative activity in human A2780cisR cells assessed as reduction in cell viability incubated for 72 hrs by MTT assay. In kind it is functional. In short, it runs like this:
as §3

Experiment [8] has as its system J82. Briefly: Induction of apoptosis in cisplatin-resistant human J82 cells assessed as nuclear condensation by measuring reduced size and increased intensity of nuclei at 30 uM incubated for 24 hrs by hoechst 33342 staining based fluorescence microscopy. Format: functional, cell-based.
The subject of experiment [9] is J82. The experiment can be described thus: Induction of apoptosis in cisplatin resistant human J82 cells assessed as increase in activation of caspase 3/7 at 30 uM incubated for 24 hrs by hoechst 33342 staining based fluorescence microscopy (reference value: 0.5%). Format: functional.
Experiment [10] concerns J82. The experiment can be described thus: Ratio of IC50 for antiproliferative activity in human J82 cells to cisplatin-resistant human J82 cells assessed as reduction of cell viability incubated for 72 hrs by MTT assay. In kind it is functional. The method in brief:
as §3

Experiment [11] has as its system J82. Briefly: Induction of apoptosis in human J82 cells assessed as increase in activation of caspase 3/7 at 50 uM incubated for 24 hrs by hoechst 33342 staining based fluorescence microscopy (reference value: 1.1%). Format: functional.
For another experiment, the system named is KYSE-510. Briefly: Antiproliferative activity against human KYSE-510 cells assessed as reduction in cell viability incubated for 72 hrs by MTT assay. Format: functional, cell-based. Conditions: KYSE-510, 72 h. The method in brief:
as §1

The test system of experiment [12] is J82. The experiment can be described thus: Induction of apoptosis in cisplatin resistant human J82 cells assessed as depolarization of mitochondrial membrane potential incubated for 1 hr by TMRE staining based flow cytometry. Format: functional, cell-based. In short, it runs like this:
as §4

Experiment [13] relates to A2780cisR. The experiment can be described thus: Ratio of IC50 for antiproliferative activity in human A2780cisR cells assessed as reduction in cell viability incubated for 24 hrs by MTT assay to IC50 for antiproliferative activity in human A2780cisR cells assessed as reduction in cell viability incubated for 72 hrs by MTT assay. In kind it is functional. In short, it runs like this: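 MTT assay as for the viability IC50s (overnight seeding, MTT 15 min, DMSO solubilisation, 544/690 nm), with PXA incubation for 24 h versus 72 h. IC50 is the concentration giving a 50% signal decrease. At least three independent experiments.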

For experiment [14], the system named is J82. Briefly: Cell cycle arrest in cisplatin resistant human J82 cells assessed as accumulation at G1 phase at 10 uM incubated for 24 hrs by propidium iodide staining based flow cytometry (reference value: 78.1%). In kind it is functional. In short, it runs like this:
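After 24 h exposure, cells washed in ice-cold PBS. About 2 million cells fixed in cold 70% ethanol at −20 °C for at least 24 h. Stained with 0.1% Triton X-100, 200 µg/ml RNase A and 20 µg/ml propidium iodide in PBS, 15 min at 37 °C in the dark. DNA content read by flow cytometry with doublet discrimination. Medium as untreated control, paclitaxel as G2/M control. Three independent experiments.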

The test system of experiment [15] is J82. Briefly: Induction of apoptosis in human J82 cells assessed as depolarization of mitochondrial membrane potential incubated for 2 hrs by TMRE staining based flow cytometry. Format: functional, cell-based. The method in brief: as §2
In experiment [16] the test system is MDA-MB-231. The experiment can be described thus: Antiproliferative activity against cisplatin-resistant human MDA-MB-231 cells assessed as reduction in cell viability incubated for 72 hrs by MTT assay. Conditions: MDA-MB-231, 72 h. In kind it is functional, cell-based. The method in brief: as §1
In experiment [17] the test system is J82. The experiment can be described thus: Induction of apoptosis in human J82 cells assessed as nuclear condensation by measuring reduced size and increased intensity of nuclei at 50 uM incubated for 24 hrs by hoechst 33342 staining based fluorescence microscopy. Format: functional, cell-based.
Another experiment has as its system K562. The experiment can be described thus: Potency index, ratio of cisplatin IC50 to compound IC50 for antiproliferative activity in human K562 cells assessed as reduction in cell viability incubated for 72 hrs by MTT assay. In kind it is functional. The method in brief:
as §3

Take `CC(=O)OC[C@]12Oc3c(-c4ccc(O)c5c4O[C@@]4(COC(C)=O)C(=C(O)C[C@@H](C)[C@H]4OC(C)=O)C5=O)ccc(O)c3C(=O)C1=C(O)C[C@@H](C)[C@H]2OC(C)=O` [PHOMOXANTHONE A]: the outcome with A2780 [1], in the experiment with A2780cisR [6], in the experiment with J82 [8] and in the experiment on J82 [17] was Active. The inhibition result in the experiment with A2780cisR [2] is “inactive”. Also, the negative logarithm of the IC50 (pIC50) (commonly −log10 of the IC50, conventionally taken in molar units) is 5.43 with MDA-MB-231 [3]; 5.43 in the experiment on J82 [4] (J82, 1 h); 6.12 in the experiment with KYSE-510; 5.51 in the experiment with J82 [12] (J82, 1 h); 5.48 in the experiment with J82 [15] (J82, 2 h); 5.36 in the experiment on MDA-MB-231 [16]. The Activity result with J82 [4] is “Dose-dependent effect”; in the experiment with A2780 [5], “Dose-dependent effect”; in the experiment with J82 [9] it was 90%; with J82 [11], 60%; with J82 [12], “Dose-dependent effect”; in the experiment with J82 [14], 81.2%. For the same molecule, the Activity result with J82 [15] is “Dose-dependent effect”. Also, the “Ratio IC50” value is recorded as 2 - 10 in the experiment on CAL-27; 9 with A2780cisR [7]; 1.6 with J82 [10]; 1.4 with A2780cisR [13]; 5 in the experiment with K562.
